Results as given in article PMC12062462 (Nature Communications, 2025).

What was measured:
RIPK3-RIPK1 interaction = RIPK3-RIPK1 interaction (Mus musculus, UniProt Q9QZL0); assay: RIPK1 immunoprecipitation; assay type: cell-based; settings: L929, 10 µM, 5 hours
Summary of the method: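 Lysates were cleared at 17,000 g for 15 min at 4 °C, and an input sample was kept. Lysate was incubated with anti-RIPK1 antibody on protein A/G magnetic beads for 2 h at 4 °C. Co-precipitated RIPK3 was detected by Western blot. Normalized quantification came from three independent experiments.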

[1] = system: L929 cells (TNF-α-induced necroptosis); assay: Necroptosis induction and inhibition assay in L929; assay type: cell-based, mouse; settings: Mus musculus, L929, read-out: EC50^L929 against TNF-α-induced necroptosis, mouse TNF-α (20 ng/mL) and zVAD (10 μM), CCK-8
[2] = system: caspase 3 activity in L929 cell lysates; assay: Caspase 3 activity in L929 cell lysates; assay type: cell-based, mouse
Summary of the method: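 L929 cells were cultured 12 h in 12-well plates, then exposed to test compound or DMSO for 0, 1, 2, 3 or 4 h. Protein was measured by BCA. Lysate was incubated with Ac-DEVD-pNA overnight at 37 °C and read at A405 minus blank. Three experiments, each in triplicate.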

panel of 291 kinases = settings: 1 µM, overlapping panel of 272 kinases; ref 30 (Mandal et al., 2014); cited from earlier work
[3] = system: L929 RIPK3-/- + RIPK3 K51A cells; assay: Cell viability assay with or without zVAD, L929 RIPK3-/- + RIPK3 K51A; assay type: cell-based, mouse; settings: 1.6 μM, without zVAD
Summary of the method: (§1)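 L929 cells were grown in MEM with 10% FBS. RIPK3 was knocked out by CRISPR/Cas9 (sgRNA against mouse RIPK3), and knockout was confirmed by sequencing and immunoblot. Knockout lines with or without re-expressed RIPK3 K51A or K51A/R69H were seeded at 10,000–20,000 cells/well and left to attach for 24 h. Cells were exposed to test compound alone or with zVAD for 18–20 h. Viability was read by CCK-8 (1–2 h, 37 °C, A450). Three experiments in triplicate; CC50 by nonlinear regression.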

[4] = system: L929 RIPK3-/- + RIPK3 K51A/R69H cells; assay: Cell viability assay with or without zVAD, L929 RIPK3-/- + RIPK3 K51A/R69H; assay type: cell-based, mouse
Summary of the method: as §1

[5] = system: caspase 3 and caspase 8 cleavage in L929 cells; assay: Western blot of caspase 3 and caspase 8 cleavage in L929 cells; assay type: cell-based, mouse; settings: L929, 3 hours
Summary of the method: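 L929 cells in 12-well plates at about 80% confluency were exposed for 3 h to test compound, DMSO or medium, each with 10 µM zVAD. Cells were lysed at room temperature in a Triton X-100/Tris-based 1× SDS sample buffer and boiled 10 min. Proteins were run on 15% SDS-PAGE and blotted to PVDF. Membranes were blocked in 5% milk and probed for caspase 3 and caspase 8 cleavage overnight at 4 °C. Three independent experiments.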

[6] = system: HT29 cells (TNF-α-induced necroptosis); assay: Necroptosis induction and inhibition assay in HT29; assay type: cell-based, human; settings: Homo sapiens, HT-29, read-out: EC50^HT29 against TNF-α-induced necroptosis, zVAD (20 μM), human TNF-α (40 ng/mL), Smac mimetic SM-164 (100 nM), CCK-8
mRIPK3^KD R69H = mRIPK3^KD R69H (Mus musculus, UniProt Q9QZL0, C111A/R69H); assay: Size-exclusion chromatography; settings: protein 10 mg/mL, compound 1 mM
Sequence of mRIPK3^KD R69H (Q9QZL0 1-313 R69H/C111A): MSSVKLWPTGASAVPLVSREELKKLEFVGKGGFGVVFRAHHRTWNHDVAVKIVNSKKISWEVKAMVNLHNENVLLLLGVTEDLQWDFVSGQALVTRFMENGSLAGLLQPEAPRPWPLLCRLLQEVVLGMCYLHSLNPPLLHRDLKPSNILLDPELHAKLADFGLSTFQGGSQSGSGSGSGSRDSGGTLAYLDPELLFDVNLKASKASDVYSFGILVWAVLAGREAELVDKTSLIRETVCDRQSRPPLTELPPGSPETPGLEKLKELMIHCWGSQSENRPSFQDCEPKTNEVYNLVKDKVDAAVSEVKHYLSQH
Summary of the method: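 Mouse RIPK3 kinase domain 1-313 (C111A/R69H, C-terminal 10×His) was expressed in Sf-9 cells by baculovirus, with 10 µM test compound or DMSO added to the lysate. Ni-NTA eluate was concentrated to 10 mg/mL, incubated with 1 mM compound and centrifuged at 17,000 g for 15 min. It was then run on Superdex 200 Increase 10/300 in 25 mM Tris pH 8.0, 150 mM NaCl, 5 mM DTT plus 10 µM compound. Three independent runs.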

RIPK3-mediated apoptosis = settings: cited from earlier work

Sequence of RIPK3-RIPK1 interaction (Q9QZL0 whole entry): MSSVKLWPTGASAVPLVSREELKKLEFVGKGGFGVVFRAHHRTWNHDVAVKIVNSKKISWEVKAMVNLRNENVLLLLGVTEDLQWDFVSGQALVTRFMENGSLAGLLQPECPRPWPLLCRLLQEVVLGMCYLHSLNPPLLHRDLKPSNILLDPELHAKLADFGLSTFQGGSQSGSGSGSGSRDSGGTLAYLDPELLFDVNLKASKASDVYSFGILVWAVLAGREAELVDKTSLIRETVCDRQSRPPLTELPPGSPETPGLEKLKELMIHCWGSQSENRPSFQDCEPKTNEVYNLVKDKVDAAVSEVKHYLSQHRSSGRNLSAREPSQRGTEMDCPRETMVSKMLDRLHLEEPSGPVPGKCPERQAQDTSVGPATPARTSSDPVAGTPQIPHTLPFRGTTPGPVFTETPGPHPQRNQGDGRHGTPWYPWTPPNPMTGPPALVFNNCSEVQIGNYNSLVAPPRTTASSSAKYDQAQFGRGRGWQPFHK

Molecule | interaction between RIPK3 and RIPK1 (co-immunoprecipitation) (RIPK3-RIPK1 interaction) | EC50 [1] | concentration at which caspase 3 is activated [2] | number of kinases inhibited by >65% (panel of 291 kinases) | viability of cells expressing the ATPase-inactive RIPK3 K51A mutant [3] | apoptosis in cells expressing RIPK3 K51A and R69H double mutation [4] | activation of the apoptotic pathway: cleavage of caspase 8 and caspase 3 (Western blot) [5] | EC50 [6] | elution position of mRIPK3^KD R69H in complex with inhibitor (mRIPK3^KD R69H) | concentration triggering RIPK3-mediated apoptosis relative to EC50 (RIPK3-mediated apoptosis)
CC(C)S(=O)(=O)c1ccc2nccc(Nc3ccc4scnc4c3)c2c1 [GSK'872, reference compound] | enhances the interaction between RIPK3 and RIPK1 | 3.6 µM | 5 µM | 13 kinases | significantly reduces the viability | does not cause such apoptosis | cleavage of caspase 8 and caspase 3 | 7.9 µM | aligns with a monomer | 
GSK'840 |  |  |  |  |  |  |  |  |  | approximately twice their EC50 values
